From PubChem
A selection: hits, their analogues and other compounds. The true share with any hit is near 2.9%.
SENP8 block-1 – SENP8 protease inhibitors, primary screen, biochemical, luminescence; actives 1.2% (n = 330,000); purified SENP8, Z-RLRGG-aminoluciferin cleavage; inhibition, % at 10 µM; in the data active = inhibition above about 50%
Apaf1 inhib – inhibitors of human Apaf-1 apoptosome, primary screen, biochemical, DEVD-Rh110 fluorescence, uHTS. Apoptotic protease-activating factor 1 (Homo sapiens), O14727. reconstituted apoptosome caspase-3 activity. inhibition, % at 20 µM. actives 0.71% (n = 330,000). AID 489030, 2010; active = inhibition of at least 40% at 20 µM;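 also: plate controls were DMSO wells for no effect and DEVD-CHO caspase inhibitor wells for full effect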
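detection = Rh110 fluorescence intensity | test system = biochemical Apaf-1 apoptosome reconstitution | also added = cytochrome c and DEVD-Rh110 substrate | schedule = 30 min plus 50 min, RT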
SENP7 block – SENP7 protease inhibitors, primary screen, biochemical, luminescence, uHTS | Sentrin-specific protease 7 (Homo sapiens), Q9BQF6 | inhibition, % at 5 µM | recombinant SENP7, Z-RLRGG-aminoluciferin luminescence, 40 min | actives 1.5% (n = 330,000) | AID 434973, 2010;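 active = inhibition above about 50% at the single test dose, limit read from the data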;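 also: plate controls were DMSO with enzyme for no effect and no enzyme buffer wells for full effect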
SENP8 block-2 – human SENP8 protease inhibitors, primary screen, biochemical, fluorescence, Nedd8 protein substrate, uHTS; actives 0.64% (n = 360,000); Sentrin-specific protease 8 (Homo sapiens), Q96LD8; recombinant SENP8; inhibition, % at 20 µM; in the data active = inhibition mostly above about 40%, no sharp cut-off; inactive = mostly below about 27%
SENP6 block – SENP6 protease inhibitors, primary screen, biochemical, luminescence, uHTS. Sentrin-specific protease 6 (Homo sapiens), Q9GZR1. Recombinant SENP6 catalytic domain, aminoluciferin luminescence. inhibition, % at 10 µM. actives 1.8% (n = 330,000);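 active = inhibition above about 50% at the single tested dose, limit read from the data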;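 also: plate controls were DMSO wells with enzyme for no effect and DMSO wells lacking enzyme for full effect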
Target sequence (Q9GZR1 628-1112 limits assumed): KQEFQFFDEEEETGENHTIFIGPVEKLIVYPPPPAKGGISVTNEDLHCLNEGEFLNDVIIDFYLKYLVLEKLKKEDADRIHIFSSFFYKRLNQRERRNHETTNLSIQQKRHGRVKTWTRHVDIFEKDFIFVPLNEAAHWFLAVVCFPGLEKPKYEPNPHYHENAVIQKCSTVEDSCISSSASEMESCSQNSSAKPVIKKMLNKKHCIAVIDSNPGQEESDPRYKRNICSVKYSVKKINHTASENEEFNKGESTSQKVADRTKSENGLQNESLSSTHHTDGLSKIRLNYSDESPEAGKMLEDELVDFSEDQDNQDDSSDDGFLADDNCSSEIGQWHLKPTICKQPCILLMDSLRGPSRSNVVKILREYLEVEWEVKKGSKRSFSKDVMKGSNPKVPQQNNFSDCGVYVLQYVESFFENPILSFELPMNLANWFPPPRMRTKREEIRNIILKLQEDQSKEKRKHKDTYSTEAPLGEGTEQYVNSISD
SENP1 FRET inh – human SENP1 catalytic domain inhibitors, primary screen, biochemical, FRET, uHTS. inhibition, % at 10 µM. AID 624204, 2012. actives 0.21% (n = 360,000). recombinant SENP1 catalytic domain, CyPet-SUMO1-YPet FRET cleavage;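 active = inhibition at least 30% at 10 µM, raw YFP signal under a set limit, fluorescence ratio 0.5 to 1.5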;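 also: 0% = enzyme with DMSO and 100% = no enzyme wells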
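Controls: no-enzyme wells low, DMSO-plus-enzyme wells high control. Test system: human recombinant His6-tagged SENP1 catalytic domain enzyme. Reagent: SFCypet-SUMO1-SFYpet FRET protein substrate, 25 nM final. Doses: one dose per compound, 10 µM, 0.5% DMSO. Detection: FRET, CFP and YFP emission. Timing: 50 min reaction at room temperature.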
SENP8 confirm – SENP8 protease inhibitors, retest, confirmation, biochemical, luminescence, single concentration; shares compounds with SENP7 block; Recombinant SENP8, Z-RLRGG-aminoluciferin luminescence, 60 min; inhibition, % at 12.5 µM; actives 40% (n = 6,200); AID 488912, 2010;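 active = mean inhibition across replicates above about 50%, limit read from the data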
SENP6 confirm – SENP6 protease inhibitors, confirmation, biochemical, luminescence, single concentration; shares compounds with SENP7 block; recombinant SENP6, Z-RLRGG-aminoluciferin luminescence; inhibition, % at 12.5 µM; actives 58% (n = 6,200); AID 488915, 2010
SENP7 conf – SENP7 protease inhibitors, retest, confirmation, biochemical, luminescence, single concentration; AID 488917, 2010; shares compounds with SENP7 block; actives 69% (n = 6,200); recombinant SENP7, Z-RLRGG-aminoluciferin luminescence, 40 min; inhibition, % at 12.5 µM
Casp3 SENP sel – caspase-3 protease inhibitors, confirmation, selectivity assay for SENP inhibitor project, biochemical, single concentration; shares compounds with SENP7 block; purified caspase-3, Z-DEVD-aminoluciferin luminescence, 60 min; inhibition, % at 12.5 µM; actives 60% (n = 6,200);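 active = mean inhibition above about 50%, limit read from the data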;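 also: plate controls were enzyme with DMSO for no effect and wells without caspase-3 for full effect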
Luc interf – luminescence interference (SENP counter-screen) | Pre-incubated SENP8/Z-RLRGG-aminoluciferin, luciferase luminescence interference | shares compounds with SENP7 block | AID 488919 | actives 39% (n = 6,200) | inhibition, % at 12.5 µM;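 active = mean inhibition above about 50% when retested at one dose, limit read from the data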;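 also: plate controls were DMSO wells with completed reaction for no effect and substrate without enzyme for full effect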
* = called active by the depositor; . = not tested or not shown.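 The calls were made as follows, unless noted: active = mean inhibition above about 50% in the one-dose retest (limit read from the data); inactive = the rest.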

SMILES | SENP8 block-1 | Apaf1 inhib | SENP7 block | SENP8 block-2 | SENP6 block | SENP1 FRET inh | SENP8 confirm | SENP6 confirm | SENP7 conf | Casp3 SENP sel | Luc interf
CCCCN1C[C@H](Cc2ccccc2)[C@@H](CC(=O)NC)C1=O | . | . | . | 3 | . | -1 | . | . | . | . | .
O=C(C[C@@H]1CC[C@H](NC(=O)Nc2ccc(F)cc2)[C@@H](CO)O1)NCc1cccc(F)c1 | . | . | . | 13 | . | 2 | . | . | . | . | .
O=C(Cc1ccc(Cl)cc1)Nc1cccnc1Cl | . | . | . | 9 | . | 3 | . | . | . | . | .
CN(C)c1ccc(/C=N/Nc2cccc(C(=O)O)c2)cc1 | 96* | 3 | 5 | -52 | 99* | -15 | 98* | 102* | 104* | 100* | 100*
C(=N\Nc1ccccn1)/c1ccc2c(c1)OCCO2 | 72* | -2 | 83* | -4 | 86* | 0 | 81* | 80* | 97* | 84* | 17
O=C(COC(=O)c1cccnc1Cl)c1ccc(Cl)cc1Cl | -3 | 0 | 67* | 7 | 85* | 0 | 45 | 36 | 88* | 78* | 74*
O=C(Nc1ccsc1C(=O)O)c1cccc(C(F)(F)F)c1 | 69* | 5 | 43 | 7 | 75* | 3 | 82* | 82* | 92* | 80* | 83*
CC1=NN(c2ccc([N+](=O)[O-])cc2)C(c2ccccc2)C1 (centres undefined) | -3 | 12 | 7 | 20 | -1 | -64 | . | . | . | . | .
O=C(COc1ccccc1)N(Cc1nnc(-c2ccccc2Cl)o1)C1CC1 | -4 | 16 | 8 | -4 | -1 | -1 | . | . | . | . | .
Cc1nc2ccc(Cl)cc2n1C | . | . | . | 18 | . | 5 | . | . | . | . | .
CC(C)C[C@H](NC(=O)CC[C@H]1O[C@@H](n2ccc(=O)[nH]c2=O)[C@H](O)[C@@H]1O)C(=O)O | . | . | . | 22 | . | 0 | . | . | . | . | .
CC(C)COc1ccc(/C=C2/Sc3ccccc3C2=O)cc1 | 94* | 24 | 95* | -274 | 96* | -21 | 4 | 22 | 23 | 16 | 12
O=C(CCNS(=O)(=O)c1ccc(F)cc1)N1CCN(c2ncccn2)CC1 | . | . | . | -6 | . | -1 | . | . | . | . | .
CN(C)c1ccc(/C=C2/NC(=O)NC2=O)cc1 | 0 | -7 | 5 | -248 | 7 | -52 | . | . | . | . | .
O=[N+]([O-])c1ccc(/C=N/Nc2ncccc2[N+](=O)[O-])s1 | 27 | -5 | 91* | 33 | 41 | 9 | 23 | 22 | 19 | 35 | 6
COc1ccc(-c2ccc(-c3noc(-c4ccccc4C)n3)c(OC)n2)cc1 | 0 | 2 | 1 | -417 | -14 | -24 | . | . | . | . | .
